From ChEMBL document CHEMBL1129476, “In vivo activity and hydrophobicity of cytostatic aziridinyl quinones” (J Med Chem, 1996) come the findings set out here.

Data set [1] can be described thus: Observed rate of hydrolysis (logKobs) (pH=4.0). Format: ADME. In outline: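 Hydrolysis followed by cyclic voltammetry at 20 °C in deaerated 0.1 M acetate buffers (pH 5.0–3.5) or 0.02 M NaH2PO4 (pH 3.5, 3.0), ionic strength 0.1 M (NaNO3). Decrease of the parent cathodic peak tracked over time. Pseudo-first-order kobs from linear regression of log concentration versus time.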

Data set [2] in a line: HPLC capacity factor (logK). Type of data set: ADME.
A short description of data set [3]: (§1) log 1/MIC for fungi in mmol/L. Type of data set: functional.
Data set [4] in a line: log 1/anion production. Format: functional.
Data set [5] relates to L1210. The data set is described as follows: log 1/ID75 for the in vitro clonogenic L1210 assay with ID75 in umol/L. Type of data set: functional, Mus musculus.
Data set [6] in a line: E1/2 for the half-wave potential at pH=7.0 in V57. Format: ADME.
Data set [7] is described as follows: log 1/LD50 for LD50 (mmol/kg). Type of data set: ADME.
The nature of data set [8]: log KGSH for the rate k of glutathione (GSH) consumption in 1/s. Format: functional.
A further data set relates to B16. The data set is described as follows: log 1/D125 or the dose (mmol/kg) to give 125%T/C ratio (B16) in vivo. Format: functional, Mus musculus.
Data set [9] relates to L1210. The experiment in a line: log 1/D125 for the dose (mmol/kg) to give 125%T/C ratio (L1210) in vivo. Type of data set: functional, Mus musculus.
A further data set concerns Fungi. The description is as §1. Type of data set: functional.
In another data set the test system is Nucleic Acid. The data set is described as follows: (§2) DNA cross link ratio at pH=5.0 and 50 umol/L compound. Type of data set: functional.
Data set [10] is described as follows: Electrochemically observed pKa (pKred) of aziridines. The settings on record: read-out: pKred. Type of data set: physicochemical.
Data set [11] can be described thus: Partition coefficient (logP). The settings on record: octanol/water. Type of data set: physicochemical. In outline: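 Micro shake-flask: buffered aqueous compound solution (pH 6.50) shaken with an equal volume of water-saturated 1-octanol at room temperature, 3 × 120 s. Centrifuged 14000g, 15 min. Aqueous phase analysed by RP-HPLC against the unshaken solution (methanol 30, 50 or 70 wt%, 1.0 mL/min, UV 254 nm). Run in duplicate, or quadruplicate if needed.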

The nature of data set [12]: as §2. Format: functional.

In data set [1], `O=C1C(Br)=C(N2CC2)C(=O)C(Br)=C1N1CC1` registered a Log Kobs of -4.7. The “Log K” value in data set [2] is reported as 0.474. In addition, in data set [3], the Log 1/MIC (mM L-1) was determined as 1.54. The Log 1/conc (mM min-1 L-1) in [4] amounted to 2.87. Moreover, the “Log 1/ID75 (uM L-1)” value in the data set with L1210 [5] is 0.35.
The logP is a log measure of how a compound divides between an organic and an aqueous phase. In the case of `O=C1C=C(N2CC2)C(=O)C=C1N1CC1`, in data set [1], the Log Kobs is -2.57. Moreover, the E 1/2 in data set [6] was -0.105. For the same compound, in [7], the “Log 1/LD50 (mM kg-1)” value turned out to be 1.8. The compound further came in with a Log k GSH (s-1) in [8] of -3.24. In addition, the “Log 1/D125 (mM kg-1)” value with B16 came to 3.16. Further, the “Log 1/D125 (L1210) (mM kg-1)” value with L1210 [9] came to 2.77. The “Log 1/MIC (mM L-1)” value in the data set on Fungi is 2.58. The Log 1/conc (mM min-1 L-1) in data set [4] was 2.09. In addition, the DNA cross-link ratio in the data set with Nucleic Acid is 0.29. The “Log 1/ID75 (uM L-1)” value with L1210 [5] is 1.68. Moreover, in [10], the pKa came out at 7.5. The compound also came in with a logP in [11] of 0.18.
In data set [1], `COC(COC(N)=O)C1=C(N2CC2)C(=O)C(C)=C(N2CC2)C1=O` (stereo not drawn) [CARBOQUONE] gave a Log Kobs of -3.65. Also, the Log K in data set [2] is -0.438. Also, the E 1/2 in [6] was -0.182. Besides, the “Log 1/LD50 (mM kg-1)” value in data set [7] was 1.73. The same compound yielded a Log k GSH (s-1) in data set [8] of -5.15. In the data set on B16, the “Log 1/D125 (mM kg-1)” value stood at 3.32. Also, the “Log 1/D125 (L1210) (mM kg-1)” value in the data set with L1210 [9] was 3.21. In the data set with Fungi, this compound came in with a Log 1/MIC (mM L-1) of -1.19. The compound also had a Log 1/conc (mM min-1 L-1) in [4] of 0.57. The DNA cross-link ratio with Nucleic Acid was 0.26. Also, the “Log 1/ID75 (uM L-1)” value in the data set on L1210 [5] worked out at 1.05. The pKa in [10] is 8.6. In addition, the logP in [11] is -0.15.
Regarding `CCOC(=O)NC1=C(N2CC2)C(=O)C(NC(=O)OCC)=C(N2CC2)C1=O` [DIAZIQUONE], in [1], the Log Kobs was -4.25. Also, the Log K in data set [2] was -0.48. Also, in data set [6], the E 1/2 is -0.149. In [7], the “Log 1/LD50 (mM kg-1)” value is 1.54. In [8], this compound gave a Log k GSH (s-1) of -4.64. In addition, in the data set on B16, the “Log 1/D125 (mM kg-1)” value is recorded as 2.32. Also, in the data set on L1210 [9], the “Log 1/D125 (L1210) (mM kg-1)” value came to 2.26. For the same compound, the Log 1/MIC (mM L-1) in the data set with Fungi was -0.29. The Log 1/conc (mM min-1 L-1) in [4] came out at 1.56. Further, the DNA cross-link ratio in the data set on Nucleic Acid came out at 0.14. Moreover, the Log 1/ID75 (uM L-1) in the data set with L1210 [5] is -0.57. In data set [10], the pKa turned out to be 8.3. In addition, in [11], the logP was 0.04.
For the compound `CC1=C(N2CC2C)C(=O)C(Br)=C(N2CC2C)C1=O` (stereo not drawn), in data set [1], the Log Kobs was -3.85. In data set [6], the E 1/2 was -0.194. In addition, in data set [7], the “Log 1/LD50 (mM kg-1)” value is reported as 1.59. Further, the “Log 1/D125 (mM kg-1)” value in the data set on B16 was found to be 1.71. In addition, the “Log 1/D125 (L1210) (mM kg-1)” value with L1210 [9] is reported as 1.79. The “Log 1/MIC (mM L-1)” value in the data set on Fungi is on record as 1.01. This compound gave a Log 1/conc (mM min-1 L-1) in [4] of 2.5. Also, the lnK in [12] is 0.03. For the same compound, the “Log 1/ID75 (uM L-1)” value in the data set with L1210 [5] is reported as 2.66. Further, the pKa in [10] is 9.2.
